Calls of active or inactive are those of the source. The rule behind the calls is not given here. Where only a bound is given, the exact number is not on record here.

For one test, the system named is A2780. Description: Cytotoxicity measured in human ovarian cell line A2780 using sulforhodamine B (SRB) assay. The test is classed as functional, cell-based. Put shortly: (§1)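 SRB growth-inhibition assay in human ovarian carcinoma cells: 3000–6000 cells/well attached overnight, then salts (dissolved at 500 μM in water) added in quadruplicate at final 0.05, 0.25, 1, 5 and 25 μM. After 96 h, cells fixed with ice-cold 10% TCA and stained with 0.4% SRB. Mean A540 expressed as % of untreated control; IC50 = concentration giving 50% growth inhibition.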
A general note: The SRB assay estimates cell density from bound dye.

The subject of the next test is SK-OV-3. Description: Cytotoxicity measured in human ovarian cell line SKOV-3 using sulforhodamine B (SRB) assay. The test is classed as functional, cell-based. A digest of the protocol:
as §1

Another test deals with CH1. Put plainly: Cytotoxicity measured in human ovarian cell line CH1 using sulforhodamine B (SRB) assay. The test is classed as functional, cell-based. A digest of the protocol:
as §1

The target of test [1] is DNA polymerase I, thermostable (Thermus aquaticus) (UniProt P19821). Put plainly: Inhibitory activity against taq polymerase at 10 uM; No inhibition.
Test [2] deals with Telomerase reverse transcriptase (Homo sapiens, UniProt O14746). Description: Inhibitory activity against telomerase. A digest of the protocol:
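Modified TRAP with extract from exponentially growing A2780 ovarian carcinoma cells. Telomerase then inactivated at 80 °C for 5 min, CX primer and Taq added, 31 PCR cycles. Products analysed by denaturing PAGE with phosphorimaging/autoradiography, or by filter scintillation counting.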

Test [3] deals with DNA polymerase I, thermostable (Thermus aquaticus) (UniProt P19821). Description: Inhibitory activity against taq polymerase at 20 uM; No inhibition.
Test [4] shares this target. Description: Inhibitory activity against taq polymerase at 50 uM; No inhibition.
Test [5] has the same target. Description: Inhibitory activity against taq polymerase at 50 uM; Slight.

Sequence of Telomerase reverse transcriptase (O14746 whole entry): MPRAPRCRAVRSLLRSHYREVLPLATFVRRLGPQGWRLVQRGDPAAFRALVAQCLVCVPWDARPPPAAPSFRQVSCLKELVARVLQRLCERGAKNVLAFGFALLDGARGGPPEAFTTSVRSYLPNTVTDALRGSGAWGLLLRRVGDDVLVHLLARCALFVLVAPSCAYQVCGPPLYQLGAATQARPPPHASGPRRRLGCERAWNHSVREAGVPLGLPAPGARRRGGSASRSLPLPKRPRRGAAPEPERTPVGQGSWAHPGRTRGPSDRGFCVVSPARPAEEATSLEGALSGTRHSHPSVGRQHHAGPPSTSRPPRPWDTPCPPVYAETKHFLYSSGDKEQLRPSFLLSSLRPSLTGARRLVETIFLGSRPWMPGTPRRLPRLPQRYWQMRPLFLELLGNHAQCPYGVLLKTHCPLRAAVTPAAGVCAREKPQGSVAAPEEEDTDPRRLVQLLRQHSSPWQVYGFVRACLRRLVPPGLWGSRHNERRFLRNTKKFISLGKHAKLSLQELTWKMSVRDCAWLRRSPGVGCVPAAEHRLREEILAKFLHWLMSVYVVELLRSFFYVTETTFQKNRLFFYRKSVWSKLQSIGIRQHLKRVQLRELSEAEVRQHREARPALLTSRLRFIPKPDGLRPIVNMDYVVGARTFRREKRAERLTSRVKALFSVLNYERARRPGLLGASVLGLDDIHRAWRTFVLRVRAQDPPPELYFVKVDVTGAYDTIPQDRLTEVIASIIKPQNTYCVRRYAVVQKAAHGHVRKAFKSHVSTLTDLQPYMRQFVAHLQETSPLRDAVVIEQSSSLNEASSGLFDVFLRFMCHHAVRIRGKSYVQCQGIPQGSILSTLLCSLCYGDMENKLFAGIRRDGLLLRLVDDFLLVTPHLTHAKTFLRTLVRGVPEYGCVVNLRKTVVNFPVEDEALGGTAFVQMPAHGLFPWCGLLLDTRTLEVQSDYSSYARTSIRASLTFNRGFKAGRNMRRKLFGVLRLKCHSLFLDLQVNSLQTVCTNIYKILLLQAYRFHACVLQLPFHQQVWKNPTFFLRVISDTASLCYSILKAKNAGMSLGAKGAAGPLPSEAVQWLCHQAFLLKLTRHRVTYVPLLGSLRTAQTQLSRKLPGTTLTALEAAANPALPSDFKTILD
Sequence of DNA polymerase I, thermostable (Thermus aquaticus) (P19821 whole entry): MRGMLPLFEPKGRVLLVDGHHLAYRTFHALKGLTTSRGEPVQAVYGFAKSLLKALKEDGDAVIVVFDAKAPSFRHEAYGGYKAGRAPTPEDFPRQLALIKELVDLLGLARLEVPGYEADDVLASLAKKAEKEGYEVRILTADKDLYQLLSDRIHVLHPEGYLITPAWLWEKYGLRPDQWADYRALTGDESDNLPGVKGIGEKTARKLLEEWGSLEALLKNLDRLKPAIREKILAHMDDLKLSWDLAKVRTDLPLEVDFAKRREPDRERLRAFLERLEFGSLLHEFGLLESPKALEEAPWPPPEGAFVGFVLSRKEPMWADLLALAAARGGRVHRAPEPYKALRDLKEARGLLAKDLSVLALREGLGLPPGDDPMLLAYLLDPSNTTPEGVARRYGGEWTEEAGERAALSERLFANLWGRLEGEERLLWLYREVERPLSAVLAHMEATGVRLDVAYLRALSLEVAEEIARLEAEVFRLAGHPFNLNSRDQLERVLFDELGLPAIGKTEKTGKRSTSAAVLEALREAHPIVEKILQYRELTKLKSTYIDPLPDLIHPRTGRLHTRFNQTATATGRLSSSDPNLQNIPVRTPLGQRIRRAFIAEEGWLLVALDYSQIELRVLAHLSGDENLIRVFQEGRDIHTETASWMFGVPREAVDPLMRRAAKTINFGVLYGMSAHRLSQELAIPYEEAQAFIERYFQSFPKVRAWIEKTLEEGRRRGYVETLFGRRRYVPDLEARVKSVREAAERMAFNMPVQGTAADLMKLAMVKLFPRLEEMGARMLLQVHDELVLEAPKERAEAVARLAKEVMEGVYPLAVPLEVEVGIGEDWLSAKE

The term IC50 denotes the concentration that inhibits the measured activity by half. With `C[N+]1(CCC(=O)Nc2ccc3c(c2)C(=O)c2cc(NC(=O)CC[N+]4(C)CCOCC4)ccc2-3)CCOCC1`, the IC50 in the test with A2780 came to 2.55 µM; in the test with SK-OV-3, 2.45 µM; in the test with CH1, 2.15 µM; in test [2], 27.3 µM. The inhibition entry in test [1], in test [3] and in test [4] was “inactive” each time.

Consider `O=C(CCN1CCN(c2ncccn2)CC1)Nc1ccc2c(c1)C(=O)c1cc(NC(=O)CCN3CCN(c4ncccn4)CC3)ccc1-2`, for which the IC50 in the test with A2780 is over 25 µM; in the test on SK-OV-3, over 25 µM; in the test on CH1 it was over 25 µM; in test [2], over 50 µM. The inhibition entry in test [1], in test [3] and in test [4] was “inactive” in each case.

For `CC1CCN(CCC(=O)Nc2ccc3c(c2)C(=O)c2cc(NC(=O)CCN4CCC(C)CC4)ccc2-3)CC1`, the IC50 in the test with A2780 was 2.2 µM; in the test on SK-OV-3, 7.6 µM; in the test with CH1, over 25 µM; in test [2], over 20 µM. Besides, the inhibition result in test [1], in test [3] and in test [4] was “inactive” each time.

For the molecule `O=C(CCN1CCCCC1CO)Nc1ccc2c(c1)C(=O)c1cc(NC(=O)CCN3CCCCC3CO)ccc1-2` (configuration not stated), the IC50 with A2780 came to 13 µM; in the test with SK-OV-3, 15 µM; in the test on CH1, 14 µM; in test [2] it was 8 µM. The inhibition entry in test [1], in test [3] and in test [4] was “inactive” each time.

On to `CC1CC[N+](C)(CCC(=O)Nc2ccc3c(c2)C(=O)c2cc(NC(=O)CC[N+]4(C)CCC(C)CC4)ccc2-3)CC1` (configuration not stated), for which the IC50 in the test on A2780 is 2.5 µM; in the test on SK-OV-3, 3.75 µM; in the test with CH1, over 25 µM; in test [2], over 20 µM. Also, the inhibition result in test [5] is “Weak inhibition”. Besides, the inhibition entry in test [1] and in test [3] was “inactive” throughout.

On to `C[N+]1(CCC(=O)Nc2ccc3c(c2)C(=O)c2cc(NC(=O)CC[N+]4(C)CCCCC4)ccc2-3)CCCCC1`, for which the concentration for half-maximal inhibition (IC50) with A2780 worked out at 4.3 µM; with SK-OV-3, 3.9 µM; in the test on CH1, 5.2 µM; in test [2] it was 21 µM. The inhibition entry in test [1], in test [3] and in test [4] was “inactive” each time.

As to `CCN(CC)CCC(=O)Nc1ccc2c(c1)C(=O)c1cc(NC(=O)CCN(CC)CC)ccc1-2`, the IC50 is 14 µM in the test on A2780, 9.65 µM with SK-OV-3, 8 µM with CH1 and 15.5 µM in test [2]. Further, the inhibition result in test [1], in test [3] and in test [4] was “inactive” throughout.

In the case of `C[N+](C)(C)CCC(=O)Nc1ccc2c(c1)C(=O)c1cc(NC(=O)CC[N+](C)(C)C)ccc1-2`, the IC50 is 2.25 µM in the test with A2780, 1.95 µM in the test on SK-OV-3, 1.95 µM with CH1 and 18.5 µM in test [2]. Also, the inhibition result in test [1], in test [3] and in test [4] was “inactive” throughout.

For `O=C(CCN1CCCCC1CCO)Nc1ccc2c(c1)C(=O)c1cc(NC(=O)CCN3CCCCC3CCO)ccc1-2` (configuration not stated), the IC50 in the test on A2780 is over 25 µM; in the test on SK-OV-3, 20 µM; in the test with CH1, 14.5 µM; in test [2], 16.5 µM. The inhibition result in test [1], in test [3] and in test [4] was “inactive” throughout.

In the case of `CC1CCCC[N+]1(C)CCC(=O)Nc1ccc2c(c1)C(=O)c1cc(NC(=O)CC[N+]3(C)CCCCC3C)ccc1-2` (configuration not stated), the IC50 is 4.85 µM in the test with A2780, 3.95 µM with SK-OV-3, 2.6 µM in the test on CH1 and over 20 µM in test [2]. Further, the inhibition result in test [5] is “Weak inhibition”. The inhibition result in test [1] and in test [3] was “inactive” in each case.

Consider `O=C(CCN1CCOCC1)Nc1ccc2c(c1)C(=O)c1cc(NC(=O)CCN3CCOCC3)ccc1-2`, for which the IC50 in the test with A2780 was over 25 µM; with SK-OV-3 it was over 25 µM; with CH1 it was over 25 µM; in test [2], over 50 µM. The inhibition entry in test [1], in test [3] and in test [4] was “inactive” throughout.

Turning to `O=C(CCN1CCN(c2ccccc2)CC1)Nc1ccc2c(c1)C(=O)c1cc(NC(=O)CCN3CCN(c4ccccc4)CC3)ccc1-2`, the IC50 is over 25 µM with A2780, over 25 µM with SK-OV-3, over 25 µM in the test on CH1 and over 50 µM in test [2]. Moreover, the inhibition result in test [1], in test [3] and in test [4] was “inactive” each time.

Turning to `CCC1CCCCN1CCC(=O)Nc1ccc2c(c1)C(=O)c1cc(NC(=O)CCN3CCCCC3CC)ccc1-2` (configuration not stated), the IC50 in the test on A2780 is 2.2 µM; in the test with SK-OV-3, 3.15 µM; in the test on CH1, 2.15 µM; in test [2], 14 µM. Also, the inhibition entry in test [1], in test [3] and in test [4] was “inactive” in each case.

In the case of `CC[N+](C)(CC)CCC(=O)Nc1ccc2c(c1)C(=O)c1cc(NC(=O)CC[N+](C)(CC)CC)ccc1-2`, the IC50 came to 3.7 µM in the test with A2780, 2.4 µM with SK-OV-3, 2.45 µM in the test on CH1 and 25.4 µM in test [2]. For the same molecule, the inhibition result in test [1], in test [3] and in test [4] was “inactive” throughout.

Consider `O=C(CCN1CCN(c2ccccn2)CC1)Nc1ccc2c(c1)C(=O)c1cc(NC(=O)CCN3CCN(c4ccccn4)CC3)ccc1-2`, for which the IC50 is over 25 µM in the test with A2780, over 25 µM in the test with SK-OV-3, over 25 µM in the test on CH1 and over 50 µM in test [2]. Also, the inhibition result in test [1], in test [3] and in test [4] was “inactive” throughout.

In turn, `CCN(CC)CCC(=O)Nc1ccc2c(c1)C(=O)c1cc(NC(=O)CCN(CC)CC)ccc1C2=O` had a half-inhibitory concentration (IC50) in the test with A2780 of 2.15 µM.

With `O=C(CCN1CCCCC1)Nc1ccc2c(c1)C(=O)c1cc(NC(=O)CCN3CCCCC3)ccc1-2`, the IC50 worked out at 11 µM in the test with A2780, 11 µM in the test on SK-OV-3, 7.6 µM with CH1 and 9 µM in test [2]. Also, the inhibition result in test [1], in test [3] and in test [4] was “inactive” each time.

For the molecule `O=C(CCN1CCN(Cc2ccccc2)CC1)Nc1ccc2c(c1)C(=O)c1cc(NC(=O)CCN3CCN(Cc4ccccc4)CC3)ccc1-2`, the half-maximal inhibitory concentration (IC50) with A2780 is over 25 µM; in the test on SK-OV-3, over 25 µM; in the test with CH1 it was over 25 µM; in test [2] it was over 50 µM. In addition, the inhibition result in test [1], in test [3] and in test [4] was “inactive” in each case.

In the case of `C[N+]1(CCC(=O)Nc2ccc3c(c2)C(=O)c2cc(NC(=O)CC[N+]4(C)CCCCC4CO)ccc2-3)CCCCC1CO` (configuration not stated), the IC50 turned out to be 3.75 µM with A2780, 4.3 µM in the test with SK-OV-3, 4.2 µM in the test with CH1 and 33 µM in test [2]. Also, the inhibition result in test [1], in test [3] and in test [4] was “inactive” throughout.

With `CN(C)CCC(=O)Nc1ccc2c(c1)C(=O)c1cc(NC(=O)CCN(C)C)ccc1-2`, the IC50 in the test on A2780 was found to be 12 µM; with SK-OV-3, 8.2 µM; in the test on CH1 it was 8.5 µM; in test [2] it was 16.2 µM. Moreover, the inhibition result in test [1], in test [3] and in test [4] was “inactive” in each case.

For `CC1CCCCN1CCC(=O)Nc1ccc2c(c1)C(=O)c1cc(NC(=O)CCN3CCCCC3C)ccc1-2` (configuration not stated), the IC50 in the test on A2780 is 10.5 µM; in the test with SK-OV-3 it was 12 µM; in the test on CH1, 1.8 µM; in test [2], 12 µM. Moreover, the inhibition entry in test [1], in test [3] and in test [4] was “inactive” in each case.

With `O=C(CCN1CCC(O)CC1)Nc1ccc2c(c1)C(=O)c1cc(NC(=O)CCN3CCC(O)CC3)ccc1-2`, the 50% inhibitory concentration (IC50) in the test on A2780 is over 25 µM; in the test on SK-OV-3, over 25 µM; in the test on CH1, over 25 µM; in test [2], 18.5 µM. In addition, the inhibition result in test [1], in test [3] and in test [4] was “inactive” in each case.

Turning to `CCC1CCCC[N+]1(C)CCC(=O)Nc1ccc2c(c1)C(=O)c1cc(NC(=O)CC[N+]3(C)CCCCC3CC)ccc1-2` (configuration not stated), the IC50 was 2.9 µM with A2780, 2.6 µM in the test with SK-OV-3, 2.35 µM with CH1 and over 20 µM in test [2]. Moreover, the inhibition entry in test [5] was “Weak inhibition”. The inhibition result in test [1] and in test [3] was “inactive” in each case.

Turning to `CCN1CCN(CCC(=O)Nc2ccc3c(c2)C(=O)c2cc(NC(=O)CCN4CCN(CC)CC4)ccc2-3)CC1`, the IC50 is over 25 µM in the test with A2780, over 25 µM with SK-OV-3, over 25 µM in the test with CH1 and 17 µM in test [2]. The inhibition result in test [1], in test [3] and in test [4] was “inactive” each time.
